Assay outcomes: PubChem, several laboratories
HEK293 NFkB inh: inhibitors of the PMA/ionomycin-induced NF-kB reporter in HEK293 cells; HEK-293 NF-kB luciferase reporter, luminescence; inhibition, % at 3 µM; 62,000 tested, 0.21% active; AID 465;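 active means inhibition above the mean of all tested compounds plus 3 SD, cut at about 40% in these data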;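 further: 0% = stimulated DMSO wells and 100% = 10 µM reference inhibitor 5653914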
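Signal: luciferase luminescence; Material: HEK-293 cells with stable firefly luciferase reporter driven by four HIV NF-kB elements; Probe or stimulus: PMA with ionomycin; Replication: tested once; Times: 1 h compound pretreatment, then 16 h stimulation at 37 °C, 5% CO2; Benchmarks: DMSO and 10 µM reference inhibitor; Evaluation: per-plate % inhibition versus controls.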
SF1 activator: activates the human nuclear receptor SF-1 | AID 522 | CHO-K1 Gal4-SF-1 LBD luciferase reporter; % increase over DMSO SF-1-specific signal | 65,000 tested, 1.9% active | Q13285 | activation, % at 10 µM;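 active means activation above the mean activation of all tested compounds plus 3 SD, cut at about 50% in these data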
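Test system: transient Gal4-SF-1 LBD reporter, CHO-K1; Amount: 4,000 CHO-K1 cells per well; Doses: 10 µM only; Timing: compound exposure 20 h at 37 °C; Signal: luciferase light emission; Read-out basis: percent activation relative to DMSO median and mock-transfected background; Control set: DMSO negative control and −SF1 background wells; Replicates: one test per compound.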
JNK3 inh: JNK3 (human) kinase inhibition; P53779; purified JNK3 kinase activity, HTS; inhibition, % at 8 µM; 60,000 tested, 0.61% active; AID 746; in the data active means inhibition above about 17%;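 further: 0% = DMSO and 100% = reference inhibitor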
RORA act: RORA (human) activation | P35398 | CHO-K1 Gal4-RORA LBD luciferase reporter, luminescence; percent increase over mock-subtracted basal signal | activation, % at 10 µM | 65,000 tested, 1.5% active | AID 560;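 active means activation above the mean of all tested compounds plus 3 SD, cut at about 49% in these data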;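 further: 0% = DMSO-treated RORA cells and 100% = added signal equal to DMSO minus mock-transfected cells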
D1 mod: allosteric modulators of human D1 dopamine receptor | P21728 | HEK293 D1, CRE-luciferase, dopamine EC30 potentiation; actives deviate in either direction | B-score at 10 µM | 58,000 tested, 5.9% active;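 active means luminescence count or its row- and column-corrected plate score outside the 99.7% band of the plate's sample wells, on either side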
Target sequence (P21728 whole entry, looked up): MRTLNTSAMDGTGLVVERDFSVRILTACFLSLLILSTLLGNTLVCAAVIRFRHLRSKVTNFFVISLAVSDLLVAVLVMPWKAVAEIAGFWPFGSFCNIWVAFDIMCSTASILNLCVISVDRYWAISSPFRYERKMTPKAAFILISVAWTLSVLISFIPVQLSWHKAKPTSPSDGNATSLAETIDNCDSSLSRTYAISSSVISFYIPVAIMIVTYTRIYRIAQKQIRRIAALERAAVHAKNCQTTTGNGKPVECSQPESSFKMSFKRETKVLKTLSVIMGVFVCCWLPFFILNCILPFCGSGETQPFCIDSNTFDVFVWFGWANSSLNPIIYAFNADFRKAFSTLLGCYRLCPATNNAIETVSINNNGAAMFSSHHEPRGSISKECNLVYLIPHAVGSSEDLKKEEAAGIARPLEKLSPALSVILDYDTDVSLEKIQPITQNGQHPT
D1 PAM confirm: D1 receptor (human) allosteric modulation, confirmed | shares compounds with D1 mod | HEK293 D1 CRE-luciferase, dopamine EC30 potentiation; active compounds read high | luminescence at 10 µM | 2,200 tested, 88% active | AID 642;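 active means luminescence in either of two replicates above the same-plate mean plus 3 SD of the low-dose dopamine control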
D1 ag no DA: secondary test of D1 modulators: activity without dopamine | HEK293 D1 CRE-luciferase, luminescence, no dopamine; active compounds read high | AID 646 | shares compounds with D1 mod | luminescence at 10 µM | 1,900 tested, 0.8% active; in the data active means luminescence above about 3900
Isoprot counter: isoproterenol response counter-screen activity for D1 modulators | calls only at 10 µM | shares compounds with D1 mod | HEK293 D1 CRE-luciferase, isoproterenol EC30 counter-screen | 2,200 tested, 63% active | AID 647;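 active means luminescence in either replicate above plate mean of wells with a partly effective reference agonist dose plus 3 SD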;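 further: isoproterenol raises cAMP through native beta-adrenoceptor Gs so signal bypasses D1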
Numbers without * were called inactive; i = inactive; . = no result given; + = active, no number. The list is not random: actives were taken first. Their share in the collection is about 7.9%.

SMILES	HEK293 NFkB inh	SF1 activator	JNK3 inh	RORA act	D1 mod	D1 PAM confirm	D1 ag no DA	Isoprot counter
CCOc1ccc(N2CC(C(=O)Oc3ccccc3)CC2=O)cc1 (stereo not given)	14.4	-10.4	-4.4	-16.5	0.249	.	.	.
Cc1ccc(N(CC(=O)N2CC(=O)Nc3ccccc32)S(=O)(=O)c2ccc3c(c2)OCCO3)cc1	15.5	-9.2	.	-4.3	.	.	.	.
COc1cccc(-n2c(SC3CCOC3=O)nc3ccccc3c2=O)c1 (stereo not given)	11.3	-11.8	-3.6	-7.9	13.5*	13364*	1604	+
CCOC(=O)c1c(C)c(C(=O)Nc2cc(OC)ccc2OC)c(C)n1CC	9.7	12.6	0.5	21.0	3.14*	7504*	1448	+
Cc1cccc(C2CC(c3ccc(F)cc3)Nc3nc(N)nn32)c1 (stereo not given)	4.5	-4.7	4.5	2.6	4.67*	11784*	1444	i
Cc1cc(C)c2c(N)c(C(=O)N3CCN(c4ncccn4)CC3)sc2n1	19.1	12.9	7.4	-3.4	3.18	.	.	.
CCCCn1c(SCC(=O)c2ccc(OC)cc2OC)nc2cc(S(N)(=O)=O)ccc21	6.9	1.9	-1.7	-7.5	2.48	.	.	.
CCCc1nc2ccccc2c2nc(N)nn12	11.2	17.6	-2.3	-0.6	27.3*	19312*	1684	+
CCn1c(SC(=O)NC2CCCCC2)nnc1-c1cccs1	9.8	18.4	3.6	6.7	0.988	.	.	.
Cc1cc2n(n1)C(c1ccc3c(c1)OCO3)Nc1ccccc1-2 (stereo not given)	0.1	-15.4	-2.5	-11.8	11*	17556*	.	+
CC(C)Sc1oc(-c2ccco2)nc1S(=O)(=O)c1ccc(F)cc1	13.5	-19.8	.	-20.1	3.35	.	.	.
c1ccc(Oc2nc(NCc3ccco3)nc(NCc3ccco3)n2)cc1	21.9	3.5	0.4	-12.7	5.17*	11736*	1696	+
COc1ccccc1N1CCN(CCc2n[nH]c(=S)n2-c2ccccc2)CC1	13.0	8.9	-0.3	-3.9	-1.63	.	.	.
O=C1C(=O)N(CCCn2ccnc2)C(c2cccnc2)/C1=C(/O)c1ccccc1 (stereo not given)	8.1	3.0	.	10.4	0.323	.	.	.
COC(=O)C1=C(C(=O)c2ccc(C)cc2)C(c2ccc(OC)c(OC)c2)n2nnnc2N1 (stereo not given)	-2.2	10.0	.	13.4	-0.187	.	.	.
COc1ccc(S(=O)(=O)N2CCCN(S(=O)(=O)c3ccc(OC)cc3C)CC2)c(C)c1	11.3	1.1	-3.9	-1.4	.	.	.	.
C=CCn1c(=S)[nH]c2ccc(Br)cc2c1=O	-9.7	-8.7	-2.5	-4.5	1.47	.	.	.
CCOC(=O)c1cn(-c2ccccc2)nc1-c1ccncc1	7.0	9.8	4.0	-26.1	12.6*	20136*	1728	+
Cc1cccc(-n2c(=O)[nH]c3c(C(N)=O)nc(C(C)C)nc32)c1	8.5	1.9	-6.7	-6.3	5.53*	10016*	1376	i
C=CCn1c(SCc2nc3ccccc3c(=O)[nH]2)nnc1-c1cc2cc(Cl)ccc2o1	10.0	-2.6	-2.3	-5.1	0.638	.	.	.
C=CCN1C(=O)c2oc3ccccc3c(=O)c2C1c1ccc(O)c(OC)c1 (stereo not given)	21.9	-8.9	-8.7	-14.8	8.12*	10008*	.	i
COC(=O)CSc1nc2c(c(=O)[nH]c(=O)n2C)n1CCC(C)C	11.2	-13.2	1.8	-24.4	5.17*	12872*	1692	+
COc1ccc(CC(=O)N2CCN=C2SC)cc1	5.9	1.4	7.5	5.3	11.4*	15276*	1524	+
CCCS(=O)(=O)N1CCC(C(=O)NCCN(C)Cc2ccccc2)CC1	-2.1	-6.2	-1.7	-13.8	2.6*	5744	1548	i
O=C(Nc1ccc(F)cc1)N1CCOCC1	1.1	-15.4	-6.3	-10.4	5.36*	5328	1472	i
Cc1c(S(=O)(=O)Nc2ccc3c(c2)OCCO3)c(=O)n(C)c(=O)n1C	2.5	-13.6	0.5	-0.7	0.97	.	.	.
O=C(Nc1cccnc1)c1cnn2c(C(F)F)cc(C3CC3)nc12	2.6	-2.9	6.3	-4.1	5.01*	16636*	1580	+
COc1ccc(-c2nnc(SCC(=O)Nc3cc(C)on3)n2N)cc1OC	8.1	-9.0	-5.5	0.1	0.854	.	.	.
